In ChEMBL document CHEMBL4038330, “Discovery of Potent Orally Active Protease-Activated Receptor 1 (PAR1) Antagonists Based on Andrographolide” (J Med Chem, 2017):

Assays:
[1] = Cmax in Wistar rat at 1 mg/kg, iv administered as bolus dose measured up to 24 hrs post dose by HPLC-MS/MS analysis; type: ADME, organism-based; set-up: dose 1 mg/kg, route intravenous; settings: in vivo
Outline: (§1)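 Male Wistar rats, n = 6 per group, given 1 mg/kg intravenously or 5 mg/kg intragastrically. Blood concentrations followed over 24 h. Non-compartmental analysis; values as median ± SD. Bioavailability from oral versus intravenous exposure.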

[2] = tested on: collagen-stimulated platelet aggregation; assay: Toxicity in guinea pig assessed as inhibition of collagen-stimulated platelet aggregation at 30 mg/kg, po pretreated for 2 hrs followed by collagen stimulation measured after 5 mins; type: organism-based, Cavia porcellus; settings: in vivo
Rattus norvegicus [3] = assay: AUMC (0 to infinity) in Wistar rat at 1 mg/kg, iv administered as bolus dose measured up to 24 hrs post dose by HPLC-MS/MS analysis; type: ADME, organism-based; settings: in vivo; outline: as §1
Rattus norvegicus [4] = assay: VRT (0 to infinity) in Wistar rat at 5 mg/kg, po measured up to 24 hrs post dose by HPLC-MS/MS analysis; type: ADME, organism-based; settings: in vivo
Rattus norvegicus [5] = assay: Apparent volume of distribution in Wistar rat at 5 mg/kg, po measured up to 24 hrs post dose by HPLC-MS/MS analysis; type: ADME, organism-based; settings: in vivo; outline: as §1
[6] = tested on: collagen-stimulated platelet aggregation; assay: Toxicity in guinea pig assessed as inhibition of collagen-stimulated platelet aggregation at 10 mg/kg, po pretreated for 2 hrs followed by collagen stimulation measured after 5 mins; type: organism-based, Cavia porcellus; settings: in vivo
[7] = tested on: ADP-stimulated platelet aggregation; assay: Toxicity in guinea pig assessed as inhibition of ADP-stimulated platelet aggregation at 30 mg/kg, po pretreated for 2 hrs followed by ADP stimulation measured after 5 mins; type: organism-based, Cavia porcellus; settings: in vivo
Rattus norvegicus [8] = assay: Toxicity in Wistar rat assessed as behavioral abnormalities at 5 mg/kg, po measured up to 24 hrs post dose; type: organism-based; settings: in vivo
Outline: (§2)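 Male Wistar rats given 1 mg/kg iv or 5 mg/kg intragastrically. Behaviour observed for abnormalities over the 24 h sampling period.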

Rattus norvegicus [9] = assay: VRT (0 to infinity) in Wistar rat at 1 mg/kg, iv administered as bolus dose measured up to 24 hrs post dose by HPLC-MS/MS analysis; type: ADME, organism-based; settings: in vivo
[10] = Oral bioavailability in Wistar rat at 5 mg/kg measured up to 24 hrs post dose by HPLC-MS/MS analysis; type: ADME, organism-based; settings: in vivo; outline: as §1
[11] = MRT (0 to infinity) in Wistar rat at 1 mg/kg, iv administered as bolus dose measured up to 24 hrs post dose by HPLC-MS/MS analysis; type: ADME, organism-based; settings: in vivo; outline: as §1
[12] = AUC (0 to infinity) in Wistar rat at 1 mg/kg, iv administered as bolus dose measured up to 24 hrs post dose by HPLC-MS/MS analysis; type: ADME, organism-based; set-up: dose 1 mg/kg, time infinity, route intravenous; settings: in vivo
Outline: (§3)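 Male Wistar rats, n = 6 per group, dosed intragastrically at 5 mg/kg or intravenously at 1 mg/kg. Blood concentrations followed over 24 h. Parameters from non-compartmental analysis, reported as median ± SD.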

Rattus norvegicus [13] = assay: AUMC (0 to infinity) in Wistar rat at 5 mg/kg, po measured up to 24 hrs post dose by HPLC-MS/MS analysis; type: ADME, organism-based; settings: in vivo; outline: as §1
[14] = AUC (0 to infinity) in Wistar rat at 5 mg/kg, po measured up to 24 hrs post dose by HPLC-MS/MS analysis; type: ADME, organism-based; set-up: dose 5 mg/kg, time infinity, route oral; settings: in vivo; outline: as §3
[15] = Tmax in Wistar rat at 1 mg/kg, iv administered as bolus dose measured up to 24 hrs post dose by HPLC-MS/MS analysis; type: ADME, organism-based; settings: in vivo; outline: as §1
Plasma [16] = assay: Drug metabolism in Wistar rat plasma assessed as [M2+O] metabolite formation at 5 mg/kg, po administered as single dose measured at 3 hrs post dose by LC-HRMS analysis; type: ADME, organism-based; settings: in vivo
Outline: (§4)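 Rats dosed orally at 10 mg/kg or 5 mg/kg. Plasma taken at 3.0 h after dosing. Parent and metabolites detected by extracted ion chromatograms.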

Plasma [17] = assay: Drug metabolism in Wistar rat plasma assessed as [M2-2H] metabolite formation at 5 mg/kg, po administered as single dose measured at 3 hrs post dose by LC-HRMS analysis; type: ADME, organism-based; settings: in vivo; outline: as §4
Platelet [18] = assay: Effect on ADP-stimulated platelet aggregation in human platelet-rich plasma up to 10 uM preincubated for 20 mins followed by ADP stimulation measured after 5 mins by aggregometric analysis; type: ADME, cell-based
Outline: (§5)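 Human platelet-rich plasma stimulated with TRAP 15 µM, ADP 10 µM or collagen 5 µg/mL. ADP and collagen tests went up to 10 µM compound. Three separate experiments per agonist. Mean IC50 taken from IC50s of the independent experiments; values given as median ± SD.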

[19] = Apparent clearance in Wistar rat at 5 mg/kg, po measured up to 24 hrs post dose by HPLC-MS/MS analysis; type: ADME, organism-based; settings: in vivo, read-out: CL(app) (converted); outline: as §1
Cavia porcellus [20] = assay: In vivo antagonist activity at PAR1 in guinea pig assessed as inhibition of TRAP-stimulated platelet aggregation at 30 mg/kg, po pretreated for 2 hrs followed by TRAP stimulation measured after 5 mins; type: functional
Plasma [21] = assay: Drug metabolism in Wistar rat plasma assessed as [M2+O-2H] metabolite formation at 5 mg/kg, po administered as single dose measured at 3 hrs post dose by LC-HRMS analysis; type: ADME, organism-based; settings: in vivo; outline: as §4
Cavia porcellus [22] = assay: In vivo antagonist activity at PAR1 in guinea pig assessed as inhibition of thrombin-stimulated platelet aggregation at 30 mg/kg, po pretreated for 2 hrs followed by thrombin stimulation measured after 5 mins; type: functional
Plasma [23] = assay: Stability in Wistar rat assessed as parent compound level in plasma at 5 mg/kg, po administered as single dose measured at 3 hrs post dose by LC-HRMS analysis; type: ADME, organism-based; settings: in vivo; outline: as §4
Cavia porcellus [24] = assay: In vivo antagonist activity at PAR1 in guinea pig assessed as inhibition of TRAP-stimulated platelet aggregation at 10 mg/kg, po pretreated for 2 hrs followed by TRAP stimulation measured after 5 mins; type: functional
Platelet [25] = assay: Effect on collagen-stimulated platelet aggregation in human platelet-rich plasma up to 10 uM preincubated for 20 mins followed by collagen stimulation measured after 5 mins by aggregometric analysis; type: ADME, cell-based; outline: as §5
Rattus norvegicus [26] = assay: Toxicity in Wistar rat assessed as behavioral abnormalities at 1 mg/kg, iv measured up to 24 hrs post dose; type: organism-based; settings: in vivo; outline: as §2
[27] = Tmax in Wistar rat at 5 mg/kg, po measured up to 24 hrs post dose by HPLC-MS/MS analysis; type: ADME, organism-based; settings: in vivo; outline: as §1
Cavia porcellus [28] = assay: In vivo antagonist activity at PAR1 in guinea pig assessed as inhibition of thrombin-stimulated platelet aggregation at 10 mg/kg, po pretreated for 2 hrs followed by thrombin stimulation measured after 5 mins; type: functional
[29] = tested on: ADP-stimulated platelet aggregation; assay: Toxicity in guinea pig assessed as inhibition of ADP-stimulated platelet aggregation at 10 mg/kg, po pretreated for 2 hrs followed by ADP stimulation measured after 5 mins; type: organism-based, Cavia porcellus; settings: in vivo
[30] = Apparent clearance in Wistar rat at 1 mg/kg, iv administered as bolus dose measured up to 24 hrs post dose by HPLC-MS/MS analysis; type: ADME, organism-based; settings: in vivo, read-out: CL(app) (converted); outline: as §1
Rattus norvegicus [31] = assay: Toxicity in Wistar rat assessed as body weight at 1 mg/kg, iv administered as bolus dose measured up to 24 hrs post dose; type: organism-based; settings: in vivo; outline: as §1
[32] = Apparent terminal half life in Wistar rat at 1 mg/kg, iv administered as bolus dose measured up to 24 hrs post dose by HPLC-MS/MS analysis; type: ADME, organism-based; settings: in vivo, read-out: betat1/2(app) (converted); outline: as §1
[33] = Cmax in Wistar rat at 5 mg/kg, po measured up to 24 hrs post dose by HPLC-MS/MS analysis; type: ADME, organism-based; set-up: dose 5 mg/kg, route oral; settings: in vivo; outline: as §1

In the case of `CC1CC[C@@H]2C(C)(C)[C@H](O)CC[C@@]2(C)[C@@H]1/C=C/c1ccc(-c2cccc(F)c2)cn1` (single isomer, unassigned), the Cmax [1] is reported as 1730 ng/mL, the inhibition at 5 min [2] is reported as 6.8% and the AUMC (Rattus norvegicus [3]) is reported as 1135 ng·h/mL. The VRT (Rattus norvegicus [4]) was 25 ha2, the “Vd(app)” value (Rattus norvegicus [5]) was 20 L/kg and the inhibition at 5 min [6] was 5.5%. For the same compound, the inhibition at 5 min [7] was 4.5%, the Activity (Rattus norvegicus [8]) was “Non-Toxic” and the VRT (Rattus norvegicus [9]) was 7.6 ha2. It also gave a bioavailability [10] of 52.5%, an MRT inf [11] of 2 h and an AUC(0-inf) [12] of 552 ng·h/mL. The AUMC (Rattus norvegicus [13]) was 8382 ng·h/mL, the AUC(0-inf) [14] was 1450 ng·h/mL and the Tmax [15] was 1.2 min. For the same compound, the Drug metabolism (Plasma [16]) was “Metabolite_Detected”, the Drug metabolism (Plasma [17]) was “Metabolite_Detected” and the Activity (Platelet [18]) was “Non-Toxic”. The CL/F [19] was 75 mL/min/kg, the inhibition in vivo at 30 mg/kg (Cavia porcellus [20]) was 98.7% and the Drug metabolism (Plasma [21]) was “Metabolite_Detected”. For the same compound, the inhibition in vivo at 30 mg/kg (Cavia porcellus [22]) was 99.8%, the Stability (Plasma [23]) was “Stable” and the inhibition in vivo at 10 mg/kg (Cavia porcellus [24]) was 87.6%. The Activity (Platelet [25]) was “Non-Toxic”, the Activity (Rattus norvegicus [26]) was “Non-Toxic” and the Tmax [27] was 2.5 h. The inhibition in vivo at 10 mg/kg (Cavia porcellus [28]) was 66.9%, the inhibition at 5 min [29] was 6.7% and the clearance [30] was 31.7 mL/min/kg. For the same compound, the Activity (Rattus norvegicus [31]) was 226 g, the half-life [32] was 2 h and the Cmax [33] was 229 ng/mL.
